ChEMBL document CHEMBL1124846, “Synthesis, antiproliferative, and antiviral activity of certain 4-substituted and 4,5-disubstituted 7-[(1,3-dihydroxy-2-propoxy)methyl]pyrrolo[2,3-d]pyrimidines” (J Med Chem, 1990)

Experiments:
Human betaherpesvirus 5 = assay: Inhibition of human cytomegalovirus (HCMV) in plaque reduction assay; assay type: functional, organism-based
How it was run: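 HCMV Towne strain (plaque-purified P0) plaque reduction in HFF monolayers in MEM(E) with 10% FBS. Inoculum held about 50 PFU, with compound dissolved in the overlay medium. IC50 came from linear regression of percent inhibition against log concentration, with ganciclovir or acyclovir positive controls in every set; two to five experiments.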

Neoplastic cell line [1] = assay: Cytotoxic activity against KB cells.; assay type: cell-based; settings: Homo sapiens
How it was run: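 KB cells (human oral epidermoid carcinoma) grown in MEM(H) with 5% FBS. Compound effect on incorporation of radiolabelled precursors into DNA, RNA and protein was measured. IC50s came from linear regression of percent inhibition against log concentration, and the three IC50s were averaged.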

L1210 [2] = assay: In vitro inhibition of L1210 cell growth.; assay type: functional, Mus musculus; parameters: concentration or dose not given beside the values
How it was run: (§1)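 Murine L1210 leukemia cells in static suspension culture in Fischer's medium with compound for 4 days. Growth rate is the ratio of control to treated population doubling time; where the rate changed, the final rate was used. IC50 is the concentration giving 50% of control growth rate; single-concentration value at 100 μM.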

L1210 [3] = assay: In vitro inhibition of L1210 cell growth to half of the control rate; assay type: functional, cell-based; settings: Mus musculus; how it was run: as §1
[4] = Cytotoxic activity against BSC cells; assay type: cell-based; settings: Cercopithecidae
How it was run: (§2)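 Cytotoxicity was scored visually in uninfected HFF or BSC-1 monolayers within the plaque-reduction assays. Drug-induced cytopathology was read at 35- and 60-fold magnification on a 0 to 4+ scale on the day plaques were stained and counted.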

Human alphaherpesvirus 1 [5] = assay: Inhibition of herpes simplex virus (HSV-1) in plaque reduction assay; assay type: functional, organism-based
How it was run: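 HSV-1 S-148 strain plaque reduction in BSC-1 monkey kidney monolayers, with about 100 PFU inoculum and compound dissolved in the overlay medium. IC50 came from linear regression of percent inhibition against log concentration, with a positive control in each set.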

[6] = Cytotoxic activity against HFF cells.; assay type: cell-based; settings: Homo sapiens; how it was run: as §2
Human alphaherpesvirus 1 [7] = assay: Inhibition of herpes simplex virus (HSV-1) in yield reduction assay; assay type: functional, organism-based
[8] = Compound was evaluated for cytotoxic activity against BSC cells; assay type: cell-based; settings: Cercopithecidae
How it was run: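 Visual cytotoxicity in uninfected areas of plaque-reduction cultures. HFF cells grown in MEM(E) + 10% FBS for HCMV (Towne) assays; BSC-1 cells for HSV-1 (S-148) assays. Drug in overlay medium. Cytopathology scored 0 to 4+ at 35- and 60-fold magnification on the staining day.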

Neoplastic cell line [9] = assay: Compound was evaluated for cytotoxic activity against KB cells; assay type: cell-based; settings: Homo sapiens
How it was run: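 KB cells grown in MEM(H) + 5% FBS. Compound effects measured on radiolabelled precursor incorporation into DNA, RNA and protein. IC50s from linear regression of percent inhibition vs log concentration. The three IC50s were averaged, with 2–5 experiments averaged. Runs rejected if the acyclovir/ganciclovir control deviated >1.5 SD from its mean.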

Mus musculus [10] = assay: Compound was evaluated for percent mortality of mice inoculated with murine cytomegalovirus at a concentration of 5.6 mg/kg at 48 h; assay type: ADME, organism-based; parameters: dose 5.6 mg/kg; settings: in vivo
How it was run: (§3)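 Three-week-old female Swiss Webster mice infected ip with 2×10^5 PFU MCMV Smith strain; groups of 15 given drug ip twice daily for 5 days, starting 6, 24 or 48 h after inoculation. Toxicity controls received drug without virus. Mortality followed daily for 21 days; final mortality compared with placebo by Fisher Exact Test.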

Mus musculus [11] = assay: Compound was evaluated for percent mortality of mice inoculated with murine cytomegalovirus at a concentration of 5.6 mg/kg at 6 h; assay type: ADME, organism-based; parameters: dose 5.6 mg/kg; settings: in vivo; how it was run: as §3
Mus musculus [12] = assay: Compound was evaluated for percent mortality of mice inoculated with murine cytomegalovirus at a concentration of 0.6 mg/kg at 24 h; assay type: organism-based; parameters: dose 0.6 mg/kg; settings: in vivo
How it was run: (§4)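 Three-week-old female Swiss Webster mice inoculated ip with 2×10^5 PFU MCMV Smith strain. Groups of 15 dosed ip twice daily for 5 days, starting 6, 24 or 48 h post-inoculation. Held 21 days with daily mortality checks. Final mortality and mean day of death (dying animals) computed. Mortality versus placebo by Fisher Exact Test, MDD by Mann–Whitney U-rank test.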

Mus musculus [13] = assay: Compound was evaluated for percent mortality of mice inoculated with murine cytomegalovirus at a concentration of 0.6 mg/kg at 48 h; assay type: organism-based; parameters: dose 0.6 mg/kg; settings: in vivo; how it was run: as §4
Mus musculus [14] = assay: Compound was evaluated for percent mortality of mice inoculated with murine cytomegalovirus at a concentration of 0.6 mg/kg at 6 h; assay type: organism-based; parameters: dose 0.6 mg/kg; settings: in vivo; how it was run: as §4
Mus musculus [15] = assay: Compound was evaluated for percent mortality of mice inoculated with murine cytomegalovirus at a concentration of 1.9 mg/kg at 24 h; assay type: organism-based; parameters: dose 1.9 mg/kg; settings: in vivo; how it was run: as §4
Mus musculus [16] = assay: Compound was evaluated for percent mortality of mice inoculated with murine cytomegalovirus at a concentration of 1.9 mg/kg at 48 h; assay type: organism-based; parameters: dose 1.9 mg/kg; settings: in vivo; how it was run: as §4
Mus musculus [17] = assay: Compound was evaluated for percent mortality of mice inoculated with murine cytomegalovirus at a concentration of 1.9 mg/kg at 6 h; assay type: organism-based; parameters: dose 1.9 mg/kg; settings: in vivo; how it was run: as §4
Mus musculus [18] = assay: Compound was evaluated for percent mortality of mice inoculated with murine cytomegalovirus at a concentration of 16.7 mg/kg at 24 h; assay type: organism-based; parameters: dose 16.7 mg/kg; settings: in vivo; how it was run: as §4
Mus musculus [19] = assay: Compound was evaluated for percent mortality of mice inoculated with murine cytomegalovirus at a concentration of 16.7 mg/kg at 48 h; assay type: organism-based; parameters: dose 16.7 mg/kg; settings: in vivo; how it was run: as §4
Mus musculus [20] = assay: Compound was evaluated for percent mortality of mice inoculated with murine cytomegalovirus at a concentration of 16.7 mg/kg at 6 h; assay type: organism-based; parameters: dose 16.7 mg/kg; settings: in vivo; how it was run: as §4
Mus musculus [21] = assay: Compound was evaluated for percent mortality of mice inoculated with murine cytomegalovirus at a concentration of 5.6 mg/kg at 24 h; assay type: ADME, organism-based; parameters: dose 5.6 mg/kg; settings: in vivo; how it was run: as §3
Mus musculus [22] = assay: Compound was evaluated for 15 mice treated ip twice daily for 5 days at a dose of 0.6 mg/kg at 24 h followed (MCMV) virus inoculation; assay type: functional; settings: route intraperitoneal; how it was run: as §4
Mus musculus [23] = assay: Compound was evaluated for 15 mice treated ip twice daily for 5 days at a dose of 0.6 mg/kg at 48 h followed (MCMV) virus inoculation; assay type: functional; settings: route intraperitoneal; how it was run: as §4
Mus musculus [24] = assay: Compound was evaluated for 15 mice treated ip twice daily for 5 days at a dose of 0.6 mg/kg at 6 hr followed (MCMV) virus inoculation; assay type: functional; settings: route intraperitoneal; how it was run: as §4
Mus musculus [25] = assay: Compound was evaluated for 15 mice treated ip twice daily for 5 days at a dose of 1.9 mg/kg at 24 hr followed (MCMV) virus inoculation; assay type: functional; settings: route intraperitoneal; how it was run: as §4
Mus musculus [26] = assay: Compound was evaluated for 15 mice treated ip twice daily for 5 days at a dose of 1.9 mg/kg at 48 hr followed (MCMV) virus inoculation; assay type: functional; settings: route intraperitoneal; how it was run: as §4
Mus musculus [27] = assay: Compound was evaluated for 15 mice treated ip twice daily for 5 days at a dose of 1.9 mg/kg at 6 hr followed (MCMV) virus inoculation; assay type: functional; settings: route intraperitoneal; how it was run: as §4
Mus musculus [28] = assay: Compound was evaluated for 15 mice treated ip twice daily for 5 days at a dose of 16.7 mg/kg at 24 hr followed (MCMV) virus inoculation; assay type: functional; settings: route intraperitoneal; how it was run: as §4
Mus musculus [29] = assay: Compound was evaluated for 15 mice treated ip twice daily for 5 days at a dose of 16.7 mg/kg at 48 hr followed (MCMV) virus inoculation; assay type: functional; settings: route intraperitoneal; how it was run: as §4
Mus musculus [30] = assay: Compound was evaluated for 15 mice treated ip twice daily for 5 days at a dose of 16.7 mg/kg at 6 hr followed (MCMV) virus inoculation; assay type: functional; settings: route intraperitoneal; how it was run: as §4
Mus musculus [31] = assay: Compound was evaluated for 15 mice treated ip twice daily for 5 days at a dose of 5.6 mg/kg at 24 hr followed (MCMV) virus inoculation; assay type: functional; settings: route intraperitoneal; how it was run: as §4
Mus musculus [32] = assay: Compound was evaluated for 15 mice treated ip twice daily for 5 days at a dose of 5.6 mg/kg at 48 hr followed (MCMV) virus inoculation; assay type: functional; settings: route intraperitoneal; how it was run: as §4
Mus musculus [33] = assay: Compound was evaluated for 15 mice treated ip twice daily for 5 days at a dose of 5.6 mg/kg at 6 hr followed (MCMV) virus inoculation; assay type: functional; settings: route intraperitoneal; how it was run: as §4
Mus musculus [34] = assay: Compound was evaluated for mean day of death at 0.6 mg/kg at 48 h; assay type: functional; how it was run: as §4
Mus musculus [35] = assay: Compound was evaluated for mean day of death at 0.6 mg/kg at 6 h; assay type: functional; how it was run: as §4
Mus musculus [36] = assay: Compound was evaluated for mean day of death at 1.9 mg/kg at 24 h; assay type: functional; how it was run: as §4
Mus musculus [37] = assay: Compound was evaluated for mean day of death at 1.9 mg/kg at 48 h; assay type: functional; how it was run: as §4
Mus musculus [38] = assay: Compound was evaluated for mean day of death at 1.9 mg/kg at 6 h; assay type: functional; how it was run: as §4
Mus musculus [39] = assay: Compound was evaluated for mean day of death at 16.7 mg/kg at 24 h; assay type: functional; how it was run: as §4
Mus musculus [40] = assay: Compound was evaluated for mean day of death at 16.7 mg/kg at 48 h; assay type: functional; how it was run: as §4
Mus musculus [41] = assay: Compound was evaluated for mean day of death at 16.7 mg/kg at 6 h; assay type: functional; how it was run: as §4
Mus musculus [42] = assay: Compound was evaluated for mean day of death at 5.6 mg/kg at 24 h; assay type: functional; how it was run: as §4
Mus musculus [43] = assay: Compound was evaluated for mean day of death at 5.6 mg/kg at 48 h; assay type: functional; how it was run: as §4
Mus musculus [44] = assay: Compound was evaluated for mean day of death at 5.6 mg/kg at 6 h; assay type: functional; how it was run: as §4
Mus musculus [45] = assay: Compound was evaluated for mean day of death at 0.6 mg/kg at 24 h; assay type: functional; how it was run: as §4

SMILES: Nc1ncnc2c1c(Br)cn2[C@@H]1O[C@H](CO)[C@@H](O)[C@H]1O
- IC50 (Human betaherpesvirus 5): 3.4 µM
- IC50 (Neoplastic cell line [1]): 2.3 µM
- Activity (L1210 [2]): 9%
- IC50 (L1210 [3]): 4 µM

SMILES: CNc1ncnc2c1c(Br)cn2COC(CO)CO
- IC50 [4]: > 100 µM
- IC50 (Human alphaherpesvirus 1 [5]): > 100 µM
- IC50 (Human betaherpesvirus 5; Human betaherpesvirus 5): > 100 µM
- IC50 [6]: > 100 µM
- Activity (L1210 [2]): 100%

SMILES: Nc1nc2c(ncn2COCCO)c(=O)[nH]1 [ACYCLOVIR]
- IC50 [4]: > 100 µM
- IC50 (Human alphaherpesvirus 1 [5]): 4 µM
- IC90 (Human alphaherpesvirus 1 [7]): 7 µM
- IC50 (Human betaherpesvirus 5): 63 µM
- IC50 (Neoplastic cell line [1]): > 100 µM

SMILES: Nc1nc2c(ncn2COC(CO)CO)c(=O)[nH]1 [GANCICLOVIR]
- IC50 [8]: > 100 µM
- IC50 (Human alphaherpesvirus 1 [5]): 4.5 µM
- IC90 (Human alphaherpesvirus 1 [7]): 1.2 µM
- IC50 (Human betaherpesvirus 5): 8.7 µM
- IC50 (Neoplastic cell line [9]): > 100 µM
- Mortality (Mus musculus [10]): 67%
- Mortality (Mus musculus [11]): 33%
- Mortality (Mus musculus [12]): 80%
- Mortality (Mus musculus [13]): 93%
- Mortality (Mus musculus [14]): 93%
- Mortality (Mus musculus [15]): 80%
- Mortality (Mus musculus [16]): 73%
- Mortality (Mus musculus [17]): 33%
- Mortality (Mus musculus [18]): 47%
- Mortality (Mus musculus [19]): 53%
- Mortality (Mus musculus [20]): 27%
- Mortality (Mus musculus [21]): 47%
- Activity (Mus musculus [22]): 12
- Activity (Mus musculus [23]): 14
- Activity (Mus musculus [24]): 14
- Activity (Mus musculus [25]): 12
- Activity (Mus musculus [26]): 11
- Activity (Mus musculus [27]): 5
- Activity (Mus musculus [28]): 7
- Activity (Mus musculus [29]): 8
- Activity (Mus musculus [30]): 4
- Activity (Mus musculus [31]): 7
- Activity (Mus musculus [32]): 10
- Activity (Mus musculus [33]): 5
- MDD (Mus musculus [34]): 5.3
- MDD (Mus musculus [35]): 4.6
- MDD (Mus musculus [36]): 4.9
- MDD (Mus musculus [37]): 4.9
- MDD (Mus musculus [38]): 5.4
- MDD (Mus musculus [39]): 5.3
- MDD (Mus musculus [40]): 5.5
- MDD (Mus musculus [41]): 3.8
- MDD (Mus musculus [42]): 5.3
- MDD (Mus musculus [43]): 5.5
- MDD (Mus musculus [44]): 4.2
- MDD (Mus musculus [45]): 5.4
